Experimental data published in ChEMBL document CHEMBL4152319, “5-Hydroxypyrido[2,3-b]pyrazin-6(5H)-one derivatives as novel dual inhibitors of HIV-1 reverse transcriptase-associated ribonuclease H and integrase” (Eur J Med Chem, 2018).

Columns and labels:
[1] = target: Human immunodeficiency virus type 1 reverse transcriptase (Human immunodeficiency virus 1, UniProt Q72547); experiment: Inhibition of HIV-1 BH10 reverse transcriptase RNase H activity expressed in Escherichia coli using [32P]-labeled template primer 31Trna/21P as substrate pretreated for 5 mins followed by substrate addition by polyacrylamide gel electrophoresis method
Method in brief: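 Wild-type HIV-1 BH10 RT (20-40 nM) was preincubated with compound for 5 min at 37 °C in 50 mM Tris-HCl pH 8.0, 50 mM NaCl, 5 mM MgCl2, 5% DMSO. Reaction was started with 25 nM 5'-32P-labeled 31Trna/21P and run 20 s at 37 °C. Cleavage products were resolved on denaturing PAGE and quantified by phosphorimaging. IC50 came from dose-response curves over 0.2-100 μM.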

[2] = target: Human immunodeficiency virus type 1 integrase (Human immunodeficiency virus 1, UniProt Q7ZJM1); experiment: Inhibition of recombinant HIV1 integrase strand transfer activity using biotin-labeled double-stranded HIV-1 LTR U5 donor DNA substrate pretreated for 5 mins followed by substrate addition and measured after 30 mins by ELISA
[3] = system: Human immunodeficiency virus 1; experiment: Antiviral activity against Human immunodeficiency virus 1 3B infected in MT4 cells assessed as protection against virus-induced cytopathic effect measured 5 days post infection by MTT assay; type: functional, organism-based; details: MT4, 120 h
Method in brief: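 MT-4 cells resuspended at 6×10^5 cells/mL, infected with HIV-1 IIIB at 100-300 CCID50. Serial five-fold compound dilutions were run in triplicate wells. Viability was read by MTT reduction at 540 and 690 nm five days after infection, using the median OD of two or three wells. EC50 is the concentration giving 50% protection from viral cytopathicity.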

[4] = Cytotoxicity against human MT4 cells after 5 days by MTT assay; type: cell-based
Method in brief: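 Mock-infected MT-4 cells at 6×10^5 cells/mL were set up in triplicate wells alongside the infected series, with serial five-fold compound dilutions. Viability was measured by MTT at 540 and 690 nm after five days, using the median OD of two or three wells. CC50 is the concentration reducing viability of mock-infected cells by 50%.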

[5] = system: Human immunodeficiency virus 1; experiment: Selectivity ratio of IC50 for HIV-1 BH10 reverse transcriptase RNase H activity to IC50 for recombinant HIV1 integrase strand transfer activity
Method in brief: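 Ratio of RNase H IC50 to IN IC50. The RNase H IC50 came from the gel-based cleavage assay. The IN IC50 came from an ELISA strand-transfer assay: biotinylated LTR U5 donor DNA on streptavidin plates, full-length recombinant IN added, compound for 5 min at room temperature, then target DNA for 30 min at 37 °C. Products were detected with HRP antibody, TMB and A450.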

Chain of Human immunodeficiency virus type 1 integrase (Q7ZJM1 whole entry): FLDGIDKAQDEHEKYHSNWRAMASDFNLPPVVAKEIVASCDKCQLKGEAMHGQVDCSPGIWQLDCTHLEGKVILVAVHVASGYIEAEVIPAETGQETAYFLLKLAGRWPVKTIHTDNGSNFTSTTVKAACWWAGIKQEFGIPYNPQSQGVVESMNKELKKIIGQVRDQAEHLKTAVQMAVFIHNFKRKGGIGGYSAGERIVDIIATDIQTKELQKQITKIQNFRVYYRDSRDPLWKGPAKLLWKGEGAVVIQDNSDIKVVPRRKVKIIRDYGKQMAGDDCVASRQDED

Compound	IC50 [1] [µM]	IC50 [2] [µM]	EC50 [3] [µM]	CC50 at 120 h [4] [µM]	Ratio IC50 [5]
COC(=O)c1c(Nc2ccc(-c3ccc(OC)c(OC)c3)cc2)c2nccnc2n(O)c1=O	5.9	> 25	> 1.47	1.47	
COC(=O)c1c(Nc2cccc3ccccc23)c2nccnc2n(O)c1=O	4.3	> 25	> 1.38	1.38	
COC(=O)c1c(Nc2ccc(-c3cncnc3)cc2)c2nccnc2n(O)c1=O	3.24	1.49	> 8.04	8.04	2.17
Cc1nnc(C(=O)NC(C)(C)c2nc(C(=O)NCc3ccc(F)cc3)c(O)c(=O)n2C)o1			0.0117	> 56.2	
COC(=O)c1c(Nc2ccc(-c3cccc(C#N)c3)cc2)c2nccnc2n(O)c1=O	13.3	> 25	> 5.68	5.68	
COC(=O)c1c(Nc2cccc(-c3ccc(OC)c(OC)c3)c2)c2nccnc2n(O)c1=O	4.72	0.22	> 1.32	1.32	21.4
COC(=O)c1c(Nc2ccc(-c3ccc(C#N)cc3)cc2)c2nccnc2n(O)c1=O	1.77	1.18	> 0.34	0.34	1.5
CC(C)c1ccc(O)c(=O)c(O)c1 [BETA-THUJAPLICINOL]	2.5				
COC(=O)c1c(Nc2cccc(-c3cccc(C#N)c3)c2)c2nccnc2n(O)c1=O	4.02	0.25	> 1.16	1.16	16.1
COC(=O)c1c(Nc2cccc(-c3ccc(C#N)cc3)c2)c2nccnc2n(O)c1=O	5.56	22.8	> 1.19	1.19	0.24
COC(=O)c1c(Nc2cccc(-c3cncnc3)c2)c2nccnc2n(O)c1=O	1.85	10.8	> 5.89	5.89	0.17
COC(=O)c1c(Nc2ccc(-c3ccccc3)cc2)c2nccnc2n(O)c1=O	5.25	> 25	> 7	7	
COC(=O)c1c(Nc2ccc3ccccc3c2)c2nccnc2n(O)c1=O	5.11	6.74	> 7.15	7.15	0.76
